Assay results taken from ChEMBL document CHEMBL1821604, “Anticancer activity and cDNA microarray studies of a (RS)-1,2,3,5-tetrahydro-4,1-benzoxazepine-3-yl]-6-chloro-9H-purine, and an acyclic (RS)-O,N-acetalic 6-chloro-7H-purine” (Eur J Med Chem, 2011).

What was measured:
Assay type in all cases: functional
MCF7 [1] = test: Down regulation of FLJ35954 gene expression in human MCF7 cells at IC50 after 48 hrs by cDNA microarray technique relative to control
Summary of the method: (§1)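 Cells (8 × 10⁶) were cultured in DMEM with 10% heat-inactivated FBS at 37 °C under 5% CO₂. They were exposed for 48 h to compound at its IC₅₀, with DMSO-treated parallel cultures as controls (final DMSO ≤0.1% v/v). Total RNA was isolated by trizol/chloroform phase separation, RNeasy column cleanup and on-column DNase, then quantified by OD260/OD280. Expression was profiled by cDNA microarray relative to control.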

MCF7 [2] = test: Down regulation of KIAA1533 gene expression in human MCF7 cells at IC50 after 48 hrs by cDNA microarray technique relative to control; summary of the method: as §1
MCF7 [3] = test: Down regulation of DKFZp667G2110 gene expression in human MCF7 cells at IC50 after 48 hrs by cDNA microarray technique relative to control
Summary of the method: (§2)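 8 × 10⁶ cells exposed 48 h to compound at its IC50 concentration; total RNA isolated with trizol/chloroform and RNeasy columns including on-column DNase step; RNA quantified by OD 260/280; DMSO-treated cultures as control.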

MCF7 [4] = test: Down regulation of C1orf131 gene expression in human MCF7 cells at IC50 after 48 hrs by cDNA microarray technique relative to control; summary of the method: as §2
MCF7 [5] = test: Down regulation of SLC16A7 gene expression in human MCF7 cells at IC50 after 48 hrs by cDNA microarray technique relative to control
HT-29 [6] = test: Upregulation of YPEL1 gene expression in human HT-29 cells at IC50 after 48 hrs by cDNA microarray technique relative to control
MCF7 [7] = test: Down regulation of ZNF336 gene expression in human MCF7 cells at IC50 after 48 hrs by cDNA microarray technique relative to control
MCF7 [8] = test: Down regulation of SNTG1 gene expression in human MCF7 cells at IC50 after 48 hrs by cDNA microarray technique relative to control
HT-29 [9] = test: Upregulation of PMP22 gene expression in human HT-29 cells at IC50 after 48 hrs by cDNA microarray technique relative to control
HT-29 [10] = test: Upregulation of AVIL gene expression in human HT-29 cells at IC50 after 48 hrs by cDNA microarray technique relative to control
HT-29 [11] = test: Upregulation of CTSZ gene expression in human HT-29 cells at IC50 after 48 hrs by cDNA microarray technique relative to control
HT-29 [12] = test: Upregulation of PDGFA gene expression in human HT-29 cells at IC50 after 48 hrs by cDNA microarray technique relative to control
HT-29 [13] = test: Upregulation of NAV1 gene expression in human HT-29 cells at IC50 after 48 hrs by cDNA microarray technique relative to control
HT-29 [14] = test: Down regulation of GNRHR2 gene expression in human HT-29 cells at IC50 after 48 hrs by cDNA microarray technique relative to control; summary of the method: as §1
HT-29 [15] = test: Down regulation of P53AIP1 gene expression in human HT-29 cells at IC50 after 48 hrs by cDNA microarray technique relative to control
HT-29 [16] = test: Down regulation of FLJ25476 gene expression in human HT-29 cells at IC50 after 48 hrs by cDNA microarray technique relative to control; summary of the method: as §1
HT-29 [17] = test: Down regulation of KCNJ16 gene expression in human HT-29 cells at IC50 after 48 hrs by cDNA microarray technique relative to control; summary of the method: as §1
HT-29 [18] = test: Down regulation of ADAMTS3 gene expression in human HT-29 cells at IC50 after 48 hrs by cDNA microarray technique relative to control; summary of the method: as §2
HT-29 [19] = test: Down regulation of MOG gene expression in human HT-29 cells at IC50 after 48 hrs by cDNA microarray technique relative to control
MCF7 [20] = test: Upregulation of FLJ10945 gene expression in human MCF7 cells at IC50 after 48 hrs by cDNA microarray technique relative to control
MCF7 [21] = test: Upregulation of CR595826 gene expression in human MCF7 cells at IC50 after 48 hrs by cDNA microarray technique relative to control
MCF7 [22] = test: Upregulation of ERG gene expression in human MCF7 cells at IC50 after 48 hrs by cDNA microarray technique relative to control
MCF7 [23] = test: Down regulation of CORO2B gene expression in human MCF7 cells at IC50 after 48 hrs by cDNA microarray technique relative to control; summary of the method: as §2
HT-29 [24] = test: Down regulation of LOC203427 gene expression in human HT-29 cells at IC50 after 48 hrs by cDNA microarray technique relative to control
HT-29 [25] = test: Down regulation of TAF5L gene expression in human HT-29 cells at IC50 after 48 hrs by cDNA microarray technique relative to control
HT-29 [26] = test: Down regulation of MGC33637 gene expression in human HT-29 cells at IC50 after 48 hrs by cDNA microarray technique relative to control
HT-29 [27] = test: Down regulation of PYCRL gene expression in human HT-29 cells at IC50 after 48 hrs by cDNA microarray technique relative to control
HT-29 [28] = test: Down regulation of ACCN5 gene expression in human HT-29 cells at IC50 after 48 hrs by cDNA microarray technique relative to control; summary of the method: as §2
MCF7 [29] = test: Upregulation of FLJ14075 gene expression in human MCF7 cells at IC50 after 48 hrs by cDNA microarray technique relative to control
MCF7 [30] = test: Upregulation of UNQ739 gene expression in human MCF7 cells at IC50 after 48 hrs by cDNA microarray technique relative to control
MCF7 [31] = test: Upregulation of CALM1 gene expression in human MCF7 cells at IC50 after 48 hrs by cDNA microarray technique relative to control
MCF7 [32] = test: Upregulation of CITED1 gene expression in human MCF7 cells at IC50 after 48 hrs by cDNA microarray technique relative to control
MCF7 [33] = test: Down regulation of SPINK2 gene expression in human MCF7 cells at IC50 after 48 hrs by cDNA microarray technique relative to control
MCF7 [34] = test: Down regulation of OR8A1 gene expression in human MCF7 cells at IC50 after 48 hrs by cDNA microarray technique relative to control
HT-29 [35] = test: Down regulation of SOCS4 gene expression in human HT-29 cells at IC50 after 48 hrs by cDNA microarray technique relative to control
HT-29 [36] = test: Down regulation of GK001 gene expression in human HT-29 cells at IC50 after 48 hrs by cDNA microarray technique relative to control; summary of the method: as §1
HT-29 [37] = test: Down regulation of GANAB gene expression in human HT-29 cells at IC50 after 48 hrs by cDNA microarray technique relative to control; summary of the method: as §1
HT-29 [38] = test: Down regulation of RXRB gene expression in human HT-29 cells at IC50 after 48 hrs by cDNA microarray technique relative to control

COC(CN(c1ccccc1CO)S(=O)(=O)c1ccccc1[N+](=O)[O-])n1cnc2ncnc(Cl)c21 (racemic)
fold change (FC) (MCF7 [1]): -2.06 | fold change (FC) (MCF7 [2]): -2.09 | fold change (FC) (MCF7 [3]): -2.15 | fold change (FC) (MCF7 [4]): -2.26 | fold change (FC) (MCF7 [5]): -2.27 | fold change (FC) (HT-29 [6]): 4.71 | fold change (FC) (MCF7 [7]): -2.45 | fold change (FC) (MCF7 [8]): -2.46 | fold change (FC) (HT-29 [9]): 2.54 | fold change (FC) (HT-29 [10]): 2.46 | fold change (FC) (HT-29 [11]): 2.23 | fold change (FC) (HT-29 [12]): 2.15 | fold change (FC) (HT-29 [13]): 2.06 | fold change (FC) (HT-29 [14]): -2.03 | fold change (FC) (HT-29 [15]): -2.06 | fold change (FC) (HT-29 [16]): -2.11 | fold change (FC) (HT-29 [17]): -2.21 | fold change (FC) (HT-29 [18]): -2.43 | fold change (FC) (HT-29 [19]): -2.65 | fold change (FC) (MCF7 [20]): 2.07 | fold change (FC) (MCF7 [21]): 2.04 | fold change (FC) (MCF7 [22]): 2 | fold change (FC) (MCF7 [23]): -2.01

O=C(OCC1c2ccccc2-c2ccccc21)N1CC(n2cnc3c(Cl)ncnc32)OCc2ccccc21 (racemic)
fold change (FC) (HT-29 [24]): -2.13 | fold change (FC) (HT-29 [25]): -2.18 | fold change (FC) (HT-29 [26]): -2.25 | fold change (FC) (HT-29 [27]): -2.36 | fold change (FC) (HT-29 [28]): -2.98 | fold change (FC) (MCF7 [29]): 4.84 | fold change (FC) (MCF7 [30]): 4.07 | fold change (FC) (MCF7 [31]): 2.99 | fold change (FC) (MCF7 [32]): 2.73 | fold change (FC) (MCF7 [33]): -3.01 | fold change (FC) (MCF7 [34]): -3.03 | fold change (FC) (HT-29 [35]): -2 | fold change (FC) (HT-29 [36]): -2.03 | fold change (FC) (HT-29 [37]): -2.04 | fold change (FC) (HT-29 [38]): -2.1
